Experimental findings from ChEMBL document CHEMBL4673221, “Furanoflavones pongapin and lanceolatin B blocks the cell cycle and induce senescence in CYP1A1-overexpressing breast cancer cells” (Bioorg Med Chem, 2018) are described below.

The target in data set [1] is T1, Cytochrome P450 1A1 (Homo sapiens, UniProt P04798).
T1 sequence (P04798 whole entry): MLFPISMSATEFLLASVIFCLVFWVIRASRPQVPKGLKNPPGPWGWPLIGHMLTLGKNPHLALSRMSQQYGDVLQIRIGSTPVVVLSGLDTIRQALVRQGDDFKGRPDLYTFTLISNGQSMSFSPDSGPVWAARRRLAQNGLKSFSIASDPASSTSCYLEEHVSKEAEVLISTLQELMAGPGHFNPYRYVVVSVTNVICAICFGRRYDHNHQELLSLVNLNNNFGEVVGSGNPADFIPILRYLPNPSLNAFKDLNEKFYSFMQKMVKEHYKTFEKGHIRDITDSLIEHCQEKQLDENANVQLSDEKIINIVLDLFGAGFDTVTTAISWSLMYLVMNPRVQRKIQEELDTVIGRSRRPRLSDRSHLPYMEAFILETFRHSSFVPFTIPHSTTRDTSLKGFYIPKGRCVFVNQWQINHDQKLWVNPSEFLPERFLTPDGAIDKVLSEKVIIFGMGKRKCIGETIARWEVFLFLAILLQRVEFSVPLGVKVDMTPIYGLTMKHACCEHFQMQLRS
The experiment in a line: Inhibition of human CYP1A1 expressed in sacchrosomes using 7-ethoxyresorufin as substrate by fluorescence based assay. An outline of the steps: (§1)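 Enzymes were microsomal preparations isolated from recombinant baker's yeast (Sacchrosomes). Compounds were screened at 10 μM for percent inhibition, and IC50 values were also determined. Values are mean ± SD of three independent experiments. Alpha-naphthoflavone served as the positive control.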

Another data set has as its target Cytochrome P450 2E1 (Homo sapiens, UniProt P05181). As to the kind of experiment: Inhibition of human CYP2E1 expressed in Sacchrosomes by fluorescence based assay. It counts as ADME.
Data set [2] addresses T2, Cytochrome P450 1B1 (Homo sapiens, UniProt Q16678).
T2 sequence (Q16678 whole entry): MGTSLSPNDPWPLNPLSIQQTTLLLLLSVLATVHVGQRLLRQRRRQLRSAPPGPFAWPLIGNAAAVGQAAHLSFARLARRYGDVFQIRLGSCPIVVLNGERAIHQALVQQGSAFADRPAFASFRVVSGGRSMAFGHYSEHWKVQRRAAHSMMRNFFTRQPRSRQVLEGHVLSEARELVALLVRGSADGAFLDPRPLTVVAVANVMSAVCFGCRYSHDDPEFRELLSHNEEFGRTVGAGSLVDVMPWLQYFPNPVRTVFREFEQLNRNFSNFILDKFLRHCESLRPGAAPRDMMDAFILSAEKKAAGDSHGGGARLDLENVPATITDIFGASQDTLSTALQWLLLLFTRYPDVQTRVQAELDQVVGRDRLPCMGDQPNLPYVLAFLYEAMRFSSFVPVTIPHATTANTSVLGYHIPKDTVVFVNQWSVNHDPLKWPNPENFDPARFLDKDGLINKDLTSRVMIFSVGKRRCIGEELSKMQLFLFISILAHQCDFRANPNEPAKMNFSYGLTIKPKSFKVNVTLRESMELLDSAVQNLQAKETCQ
As to the kind of experiment: Inhibition of human CYP1B1 expressed in human HEK293 cells using 7-ethoxyresorufin as substrate preincubated for 30 mins followed by substrate additon and measured after 60 mins by fluorescence based assay. The format is ADME, cell-based. The method in brief:
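The assay used live recombinant human HEK293 cells grown in suspension, each cell line expressing a single CYP (CYP1A1 or CYP1B1). Percent inhibition was read at 10 μM, and IC50 values were determined. Values are mean ± SD of three independent experiments. Alpha-naphthoflavone served as the reference inhibitor.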

The target in the next data set is T3, Cytochrome P450 2C18 (Homo sapiens, UniProt P33260).
T3 sequence (P33260 whole entry): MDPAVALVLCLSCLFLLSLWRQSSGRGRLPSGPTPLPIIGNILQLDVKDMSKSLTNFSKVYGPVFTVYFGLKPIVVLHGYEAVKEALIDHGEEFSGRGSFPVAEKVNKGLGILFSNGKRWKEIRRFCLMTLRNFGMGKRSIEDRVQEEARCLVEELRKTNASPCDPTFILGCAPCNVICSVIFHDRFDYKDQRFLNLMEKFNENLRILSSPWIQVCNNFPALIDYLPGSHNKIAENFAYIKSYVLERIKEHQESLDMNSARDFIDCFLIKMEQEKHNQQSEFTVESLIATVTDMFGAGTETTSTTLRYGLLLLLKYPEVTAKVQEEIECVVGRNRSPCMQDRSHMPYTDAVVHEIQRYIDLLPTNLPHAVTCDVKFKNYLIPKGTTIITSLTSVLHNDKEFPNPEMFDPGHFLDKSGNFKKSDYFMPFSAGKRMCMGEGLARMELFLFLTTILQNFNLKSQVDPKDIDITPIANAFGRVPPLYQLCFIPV
The experiment in a line: Inhibition of human CYP2C18 expressed in Sacchrosomes by fluorescence based assay. It counts as ADME.

The next data set deals with Cytochrome P450 2C9 (Homo sapiens, UniProt P11712). The experiment in a line: Inhibition of human CYP2C9 expressed in Sacchrosomes using 3-cyano-7-ethoxycoumarin as substrate by fluorescence based assay. The format is ADME.
Data set [3] relates to MCF7. The experiment in a line: Induction of cell cycle arrest in human MCF7 over expressing CYP1A cells assessed as accumulation at G0/G1 phase incubated for 24 hrs by PI staining based flow cytometric analysis (Rvb =54.3 %). The format is functional. A general note: In flow cytometry, cells or beads pass a laser one at a time.
For data set [4], the target named is T2, Cytochrome P450 1B1. The experiment in a line: Inhibition of human CYP1B1 expressed in sacchrosomes using 7-ethoxyresorufin as substrate by fluorescence based assay. The format is ADME. The method in brief: as §1
In data set [5] the test system is MCF7. The experiment in a line: Cell cycle arrest in human MCF-7 cells over expressing CYP1A1 assessed as down regulation of CyclinD1 after 24 hrs by western blotting assay. The format is functional, cell-based. The method in brief:
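Cyclin D1 was detected by Western blot, with β-tubulin as loading control. Untreated cells served as control.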
(In general: Immunoblotting shows a protein as a band on a membrane.)

The target in data set [6] is T1, Cytochrome P450 1A1. As to the kind of experiment: Inhibition of human CYP1A1 expressed in HEK293 cells assessed as reduction in CYP1A1 mediated […] induced-toxicity by measuring EC50 at 3 times of IC50 concentration by MTT assay relative to control. The format is cell-based. The arrangement: scale not given: the % may be the effect or the level left. An outline of the steps:
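Adherent HEK293 cells transfected with pcDNA3.1/hCYP1A1 were exposed to B[a]P over 0.05–100 µM, with inhibitor at 3x its IC50 from the suspension HEK293-CYP1A1 assay. The EC50 of B[a]P for cell growth inhibition was derived. Cells transfected with empty plasmid were used for comparison. Values are mean and SD of three independent experiments.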
For orientation: Tetrazolium assays rely on reduction of a dye to a coloured formazan, in cell work by metabolically active cells.

A further data set has as its target Cytochrome P450 3A4 (Homo sapiens, UniProt P08684). As to the kind of experiment: Inhibition of human CYP3A4 expressed in Sacchrosomes using dibenzylfluorescein as substrate by fluorescence based assay. It counts as ADME.

The source made the active and inactive calls. No cut-off for these calls is given here. Some results are limits rather than exact numbers.

Chain of Cytochrome P450 2E1 (P05181 whole entry): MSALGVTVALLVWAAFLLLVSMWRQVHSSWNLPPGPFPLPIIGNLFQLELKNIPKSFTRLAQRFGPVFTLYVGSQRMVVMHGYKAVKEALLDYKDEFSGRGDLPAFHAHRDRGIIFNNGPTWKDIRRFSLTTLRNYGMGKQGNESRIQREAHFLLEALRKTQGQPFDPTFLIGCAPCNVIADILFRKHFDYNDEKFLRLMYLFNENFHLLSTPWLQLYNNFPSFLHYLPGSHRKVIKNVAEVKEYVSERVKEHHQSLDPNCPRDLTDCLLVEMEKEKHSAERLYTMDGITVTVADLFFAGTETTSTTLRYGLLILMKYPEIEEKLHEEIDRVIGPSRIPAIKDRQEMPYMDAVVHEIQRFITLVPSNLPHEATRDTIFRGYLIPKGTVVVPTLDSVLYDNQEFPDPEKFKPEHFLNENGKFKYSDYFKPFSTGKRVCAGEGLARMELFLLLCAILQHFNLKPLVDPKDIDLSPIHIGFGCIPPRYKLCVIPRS
Chain of Cytochrome P450 3A4 (P08684 whole entry): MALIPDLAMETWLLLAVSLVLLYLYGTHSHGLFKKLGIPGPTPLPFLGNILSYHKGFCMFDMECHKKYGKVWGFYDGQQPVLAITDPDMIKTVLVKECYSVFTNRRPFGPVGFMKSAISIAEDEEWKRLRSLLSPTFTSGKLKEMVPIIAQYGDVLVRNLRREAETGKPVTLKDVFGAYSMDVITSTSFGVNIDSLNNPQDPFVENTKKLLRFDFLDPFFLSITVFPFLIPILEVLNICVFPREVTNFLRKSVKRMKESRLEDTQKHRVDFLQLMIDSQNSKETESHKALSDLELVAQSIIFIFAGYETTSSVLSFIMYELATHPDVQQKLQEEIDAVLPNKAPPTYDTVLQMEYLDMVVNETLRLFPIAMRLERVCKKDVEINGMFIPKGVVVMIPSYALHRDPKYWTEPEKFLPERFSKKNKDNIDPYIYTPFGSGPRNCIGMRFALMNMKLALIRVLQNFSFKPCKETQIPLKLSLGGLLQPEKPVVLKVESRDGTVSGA
Chain of Cytochrome P450 2C9 (P11712 whole entry): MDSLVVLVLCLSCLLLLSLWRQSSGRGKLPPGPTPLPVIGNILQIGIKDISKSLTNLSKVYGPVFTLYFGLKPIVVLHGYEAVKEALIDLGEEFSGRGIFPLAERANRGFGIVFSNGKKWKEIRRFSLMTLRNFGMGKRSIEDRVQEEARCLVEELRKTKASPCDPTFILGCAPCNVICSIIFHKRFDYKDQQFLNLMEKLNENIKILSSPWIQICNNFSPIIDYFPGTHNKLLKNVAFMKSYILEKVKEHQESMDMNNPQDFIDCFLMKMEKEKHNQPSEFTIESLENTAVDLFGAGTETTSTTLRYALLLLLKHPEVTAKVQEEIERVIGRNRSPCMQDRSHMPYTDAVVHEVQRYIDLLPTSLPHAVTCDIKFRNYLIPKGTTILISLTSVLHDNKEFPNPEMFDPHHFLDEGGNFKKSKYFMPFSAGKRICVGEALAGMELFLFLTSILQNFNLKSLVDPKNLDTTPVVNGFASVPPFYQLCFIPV

Usually IC50 stands for the concentration at which inhibition is half-maximal. On to `O=c1cc(-c2ccccc2)oc2c1ccc1occc12` [LANCEOLATIN B], for which the half-inhibitory concentration (IC50) against Cytochrome P450 1A1 [1] was 0.076 µM; on Cytochrome P450 2E1 it was more than 20 µM; against Cytochrome P450 1B1 [2], 0.39 µM; against Cytochrome P450 2C18, more than 20 µM; against Cytochrome P450 2C9, more than 20 µM; against Cytochrome P450 1B1 [4] it was 0.29 µM. For the same molecule, the IC50 at Cytochrome P450 3A4 was more than 20 µM. Also, the Activity worked out at 81% with MCF7 [3] and 100% at Cytochrome P450 1A1 [6]. For the same molecule, the result with MCF7 [5] was Active.

On to `COc1c(-c2ccc3c(c2)OCO3)oc2c(ccc3occc32)c1=O` [PONGAPIN], for which the IC50 on Cytochrome P450 1A1 [1] is 0.071 µM; against Cytochrome P450 2E1 it was more than 20 µM; on Cytochrome P450 1B1 [2], 1.06 µM; on Cytochrome P450 2C18 it was more than 20 µM; against Cytochrome P450 2C9, more than 20 µM; against Cytochrome P450 1B1 [4], 0.95 µM. Besides, the IC50 at Cytochrome P450 3A4 was more than 20 µM. For the same molecule, the Activity with MCF7 [3] is given as 83.8%; on Cytochrome P450 1A1 [6], 100%. In the data set with MCF7 [5], the result was Active.
